KDM4C inh = inhibitors of GASC-1 (KDM4C) histone demethylase, primary screen, biochemical, single concentration HTS; inhibition, % at 12.5 µM; GST-KDM4C 2-372, H3K9me3 peptide, LANCE TR-FRET; 96,000 compounds, 0.15% hits;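 active = mean replicate inhibition above about 25%, with at least 55% of replicates also reaching it, limit read from the data, passing the limit was not always enough; inconclusive = only one of those two conditions met; inactive = neither condition met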
Target sequence (Q9H3R0 2-372 limits assumed): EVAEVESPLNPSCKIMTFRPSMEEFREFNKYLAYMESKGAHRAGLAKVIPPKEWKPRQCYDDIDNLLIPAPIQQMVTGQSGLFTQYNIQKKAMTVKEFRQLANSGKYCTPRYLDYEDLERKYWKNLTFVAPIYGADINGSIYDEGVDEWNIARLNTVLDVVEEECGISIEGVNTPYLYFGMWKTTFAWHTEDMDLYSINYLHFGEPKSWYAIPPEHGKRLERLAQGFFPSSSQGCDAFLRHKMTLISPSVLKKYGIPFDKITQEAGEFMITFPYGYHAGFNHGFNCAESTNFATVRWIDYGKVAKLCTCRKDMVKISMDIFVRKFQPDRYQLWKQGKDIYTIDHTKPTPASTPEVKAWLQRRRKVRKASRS
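System – N-terminal GST-fused human GASC-1 (KDM4C) fragment, residues 2-372 · Input – enzyme final amount 10 nM · Technique – LANCE TR-FRET, Eu antibody, ULight-streptavidin, EDTA, ex 340 nm, em 618/671 nm · Medium – HEPES buffer, pH 7.5, plus ascorbate · Incubation – enzyme reaction 30 min, then detection 60 min, both room temperature · Reagent – H3K9me3 peptide with Fe(II)/2OG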
IDH1 R132H inh = inhibitors of IDH1 R132H reductase, primary screen, biochemical, plate reader, single point | Isocitrate dehydrogenase [NADP] cytoplasmic (Homo sapiens), O75874 | diaphorase/resazurin fluorescence, 60 min | inhibition, % at 10 µM | 70,000 compounds, 0.18% hits | AID 624101, 2012; in the data active = inhibition above about 34%; inconclusive = no clear call, values can overlap the other calls; inactive = below about 11%
A number is an active result; - = inactive; ? = inconclusive; . = no result given; ! = not active in a repeat. In the library only some 0.22% were active in any assay of this set; here they are far more common.

SMILES | KDM4C inh | IDH1 R132H inh
O=C(Cc1ccncc1)NCC[C@@H]1CC[C@H](NC(=O)C2CCCC2)[C@@H](CO)O1 | - | -
CCCNC(=O)N(C)C[C@@H]1Oc2cc(-c3cccnc3)ccc2S(=O)(=O)N([C@@H](C)CO)C[C@@H]1C | 29.7 | -
CCCC#Cc1cnc2c(c1)C(=O)N([C@H](C)CO)C[C@@H](C)[C@@H](CN(C)C(=O)Cc1ccncc1)O2 | - | -
C[C@@H]1CN([C@@H](C)CO)S(=O)(=O)c2ccc(C3=CCCC3)cc2O[C@@H]1CN(C)Cc1cccnc1 | - | .
O=C(CCN1CCCCC1)NCC[C@H]1CC[C@H](NC(=O)Cc2cccnc2)[C@H](CO)O1 | 74.8 | 79.7
CC(=O)OC1CC2(C)C3CC=C4C(CC(O)C(O)C4(C)C)C3(C)CCC2(C)C1C(C)(O)C(=O)CCC(C)(C)O (configuration not stated) | . | -
O=C(CN1CCOCC1)N[C@@H]1CC[C@H](CCNC(=O)C2CCC2)O[C@@H]1CO | - | -
C[C@H]1CN([C@@H](C)CO)S(=O)(=O)c2ccc(C3=CCCCC3)cc2O[C@H]1CN(C)C(=O)Cc1ccncc1 | - | .
C[C@@H]1CN([C@@H](C)CO)C(=O)c2cc(/C=C/c3ccccc3)cnc2O[C@H]1CN(C)Cc1cncnc1 | - | -
CN(C)CCCCCCNC(=O)[C@@H]1C[C@@H]2C(=O)N3CCC[C@H]3C(=O)N2[C@@H]1c1ccc(O)cc1 | . | -
Fc1ccc(-c2ccc(C3[C@@H]4CN(Cc5cccc(F)c5)C[C@H]3N4)cc2)cc1 (some centres not stated) | - | .
CN(Cc1nc(-c2cccc([N+](=O)[O-])c2)no1)S(=O)(=O)c1ccccc1 | . | -
C[C@H]1CN([C@@H](C)CO)S(=O)(=O)c2ccc(-c3ccncc3)cc2O[C@@H]1CN(C)C(=O)Nc1ccc(F)cc1 | - | 59.3
N#Cc1cccc(-c2ccc(C3[C@@H]4CN(S(=O)(=O)c5ccc(F)cc5)C[C@H]3N4)cc2)c1 (some centres not stated) | 34! | .
O=C(NCCCn1ccnc1)c1ccccc1I | . | -
CCCNC(=O)N(C)C[C@@H]1Oc2cc(-c3cccnc3)ccc2S(=O)(=O)N([C@H](C)CO)C[C@H]1C | - | -
CC(C)(C)NC(=S)N1CCSCC1 | . | -
CCOC(=O)c1cc(NC(=O)CN2C(=O)COc3ccc(Cl)cc32)ccc1Cl | . | -
N[C@H]1CC[C@H](CCn2cc(C3CCCCC3)nn2)O[C@@H]1CO | - | -
C[C@H]1CN([C@@H](C)CO)C(=O)c2cc(-c3ccc(C#N)cc3)cnc2O[C@@H]1CN(C)C(=O)Nc1ccccc1 | - | -
C[C@H](CO)N1C[C@H](C)[C@@H](CN(C)Cc2cncnc2)Oc2ncc(/C=C/c3ccccc3)cc2C1=O | 52 | 79
C[C@@H]1CN([C@@H](C)CO)S(=O)(=O)c2ccc(-c3ccccc3)cc2O[C@H]1CN(C)Cc1cccnc1 | - | 66.2
O=C(CSc1nc2ccccc2[nH]1)Nc1cccc(Cl)c1 | . | -
CCCC#Cc1cnc2c(c1)C(=O)N([C@H](C)CO)C[C@H](C)[C@@H](CN(C)Cc1cccnc1)O2 | 64 | 100
Fc1ccc(-c2ccc(C3[C@@H]4CN(Cc5ccccc5)C[C@H]3N4)cc2)cc1 (some centres not stated) | 40.5! | .
SMILES | KDM4C inh | IDH1 R132H inh
COc1ccccc1NC(=O)CSc1nc(O)cc(=O)n1-c1ccccc1 | . | -
COC(=O)c1cccc(NC(=O)CN(c2cccc(F)c2)S(C)(=O)=O)c1C | . | -
O=C(CCN1CCCCC1)NCC[C@H]1CC[C@H](NC(=O)Cc2cccnc2)[C@@H](CO)O1 | - | -
C[C@@H]1CN([C@H](C)CO)S(=O)(=O)c2ccc(-c3ccncc3)cc2O[C@@H]1CN(C)C(=O)Nc1ccc(F)cc1 | - | .
O=C(CSc1n[nH]c(-c2ccccc2Cl)n1)Nc1ccccc1F | . | -
O=C(NCC[C@@H]1CC[C@H](NS(=O)(=O)c2cccc(F)c2)[C@H](CO)O1)C1CCCC1 | 35.7 | 48.3
CCCC#Cc1cnc2c(c1)C(=O)N([C@@H](C)CO)C[C@H](C)[C@@H](CN(C)C(=O)Cc1ccncc1)O2 | - | 51
CCCC#Cc1cnc2c(c1)C(=O)N([C@H](C)CO)C[C@@H](C)[C@H](CN(C)Cc1cccnc1)O2 | - | -
CC(=O)Nc1ccc(S(=O)(=O)Nc2ccc(Oc3cccnc3)cc2)cc1 | . | -
C[C@@H]1CN([C@@H](C)CO)S(=O)(=O)c2ccc(C3=CCCCC3)cc2O[C@H]1CN(C)C(=O)Cc1cccnc1 | - | 45.1
COc1ccc2nc(SCC(=O)NC3CCCC3)[nH]c2c1 | . | -
O=C(NCCCN1CCCC1=O)c1cc(-c2cccnc2)nc2ccc(Br)cc12 | . | -
CCN(CC(=O)Nc1cccc(C(C)=O)c1)S(=O)(=O)c1ccc(Cl)cc1 | . | -
C[C@H]1CN([C@@H](C)CO)S(=O)(=O)c2ccc(C3=CCCC3)cc2O[C@@H]1CN(C)Cc1ccncc1 | - | .
